# PRMT1 inh: inhibitors of human PRMT1. Q99873. recombinant PRMT1, activity-based probe fluorescence polarization. inhibition, % at 2.79 µM. 370,000 compounds, 1.3% hits. AID 652257;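 active means inhibition above about 21% made by adding two undisclosed values, limit read from the data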
# rCAG binder-1: r(CAG) repeat RNA binding; TO-PRO-1 dye displacement fluorescence; inhibition, % at 3 µM; 370,000 compounds, 1.3% hits;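 active means inhibition above the plate cutoff, the mean of all test compounds on that plate plus 3 SD, cut at about 35% in these data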;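 further: higher means more dye released from RNA so lower well fluorescence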
# mABHD4 FP: ABHD4 (mouse) inhibition, primary FP screen; Q8VD66; purified mABHD4, FP-Rh probe fluorescence polarization; inhibition, % at 8.92 µM; 370,000 compounds, 0.54% hits; AID 720543;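 active means inhibition exceeding the mean over every tested compound plus 3 SD, cut at about 30% in these data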
#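 Test system: mABHD4 protein | Buffer or medium: HEPES pH 7.0 buffer, 150 mM NaCl, 0.01% Pluronic F-127 | Probe or stimulus: FP-Rh fluorescent activity-based probe, added after compound pre-incubation | Timing: Pre-incubation 45 min, probe exposure 60 min, at 25 °C | Technique: Fluorescence polarization, excitation 525 nm, emission 598 nm, BODIPY TMR filters | Repeats: Single well per compound (singlicate)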
# DAGLB inh: blocks human DAGLB lipase activity; Q8NCG7; HEK293T DAGLB membrane lysate, EnzChek fluorogenic substrate; inhibition, % at 5.17 µM; 340,000 compounds, 0.059% hits; in the data active means inhibition above about 34%
# LEDGF integ inh: blocks HIV-1 LEDGF/p75-dependent DNA integration; TR-FRET IN-LEDGF/p75 DNA integration, Eu/Cy5; inhibition, % at 3.7 µM; 370,000 compounds, 0.64% hits;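 active means inhibition above the screen-wide mean plus 3 SD, cut at about 13% in these data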;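 further: signal is the Cy5 over europium emission ratio at 671 and 618 nm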
# HTRA1 inh: blocks human HTRA1 serine peptidase | 340,000 compounds, 0.5% hits | Q92743 | recombinant HTRA1, FP-rhodamine activity-based probe, fluorescence polarization | AID 504803 | inhibition, % at 5.96 µM; in the data active means inhibition above about 36%
# Target sequence (Q92743 whole entry, looked up): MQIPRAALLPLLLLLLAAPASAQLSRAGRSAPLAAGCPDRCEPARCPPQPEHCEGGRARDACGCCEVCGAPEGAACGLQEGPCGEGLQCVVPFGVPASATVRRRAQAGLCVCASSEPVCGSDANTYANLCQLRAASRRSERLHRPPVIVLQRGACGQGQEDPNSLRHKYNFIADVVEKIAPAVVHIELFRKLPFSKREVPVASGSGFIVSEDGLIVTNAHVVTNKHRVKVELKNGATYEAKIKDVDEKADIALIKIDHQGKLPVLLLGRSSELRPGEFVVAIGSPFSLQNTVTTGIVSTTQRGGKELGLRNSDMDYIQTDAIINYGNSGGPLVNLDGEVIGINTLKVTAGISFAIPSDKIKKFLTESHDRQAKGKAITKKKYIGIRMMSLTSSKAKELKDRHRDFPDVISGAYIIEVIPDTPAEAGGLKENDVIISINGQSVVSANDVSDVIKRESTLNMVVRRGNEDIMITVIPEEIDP
# HTRA1 conf: confirmation of human HTRA1 inhibitors; shares compounds with HTRA1 inh; recombinant HTRA1, FP-rhodamine activity-based probe, fluorescence polarization; AID 540248; inhibition, % at 5.96 µM; 1,600 compounds, 66% hits;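 active means mean inhibition over three repeats above a set limit taken from the earlier primary screen, cut at about 37% in these data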;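 further: inhibitors block probe binding so polarization drops and inhibition rises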
# rCAG bind conf: r(CAG) RNA repeat binding, confirmation. shares compounds with rCAG binder-1. TO-PRO-1 dye displacement fluorescence. inhibition, % at 3 µM. 4,300 compounds, 70% hits;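 active means inhibition above a per-plate cutoff, the mean inhibition of sample wells plus 3 SD, cut at about 35% in these data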;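 further: loss of TO-PRO-1 fluorescence as compound displaces dye from 1x1 AA loop RNA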
# DNA CAG counter: disrupts DNA CAG TO-PRO-1 complex, flagging rCAG hits; AID 652068; d(CAG) DNA oligo TO-PRO-1 dye displacement, fluorescence; 4,300 compounds, 94% hits; shares compounds with rCAG binder-1; inhibition, % at 3 µM;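 active means inhibition above its plate's cutoff, the mean test-well inhibition plus 3 SD, cut at about 4.8% in these data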;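 further: hits displace the dye from DNA and so lower well fluorescence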
# dCAG dye DR: DNA CAG dye complex inhibition, dose response counter-screen; IC50, µM; DNA CAG/GTC duplex TO-PRO-1 dye displacement fluorescence; AID 686960; 250 compounds, 20% hits; shares compounds with rCAG binder-1; in the data active means IC50 below about 10 µM
# dCAG TOPRO ctr: inhibits DNA CAG/GTC TO-PRO-1 complex, rCAG binder counter-screen; shares compounds with rCAG binder-1; d(CAG) DNA duplex TO-PRO-1 dye displacement, fluorescence; IC50, µM; 30 compounds, 80% hits; AID 720649
# rCAG binder-2: molecules binding r(CAG) RNA repeats, late stage dose response | shares compounds with rCAG binder-1 | r(CAG) RNA TO-PRO-1 dye displacement, fluorescence | IC50, µM | 30 compounds, 100% hits
# PRMT1 confirm: PRMT1 (human) inhibition, FP confirmation. inhibition, % at 2.79 µM. shares compounds with PRMT1 inh. 3,300 compounds, 42% hits. recombinant His-PRMT1, activity-based probe fluorescence polarization;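 active means mean inhibition across replicates above the hit cutoff derived for the earlier primary screen, cut at about 22% in these data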
# mABHD4 conf: ABHD4 (mouse) inhibition, FP confirmation; shares compounds with mABHD4 FP; purified mABHD4, FP-Rh probe fluorescence polarization; inhibition, % at 8.92 µM; 1,800 compounds, 55% hits;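 active means mean inhibition across replicates above the hit cutoff set in the primary screen, cut at about 30% in these data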
# IN multimer act: HIV-1 integrase multimerization activation, counter-screen; AID 1053131; TR-FRET HIV-1 integrase multimerization, biochemical; 2,000 compounds, 17% hits; shares compounds with LEDGF integ inh; activation, % at 7.7 µM; in the data active means activation above about 8.9%
# TRFRET interf: TR-FRET optical interference, LEDGF/p75 integration counter-screen; shares compounds with LEDGF integ inh; TR-FRET optical interference counterscreen, HIV-1 IN multimerization; inhibition, % at 7.7 µM; 2,000 tested, under 10 active; AID 1053135;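 active means inhibition above the mean over all tested compounds plus 3 SD, which no compound reached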
# IN-LEDGF confirm: confirmation of HIV-1 LEDGF/p75-dependent integration inhibitors. 2,000 compounds, 36% hits. TR-FRET LEDGF/p75-dependent HIV-1 integration, biochemical. shares compounds with LEDGF integ inh. inhibition, % at 3.7 µM; in the data active means inhibition above about 14%
# Hits are given with their value; n = inactive; x = no result shown. Sampled rows, rich in hits. Any-hit rate of the full collection: about 3.2%. Unless noted, how the calls were made is not given here.
SMILES,PRMT1 inh,rCAG binder-1,mABHD4 FP,DAGLB inh,LEDGF integ inh,HTRA1 inh,HTRA1 conf,IN multimer act,TRFRET interf,IN-LEDGF confirm,others
COc1ccc(/C=N/n2c(-c3n[nH]c4c3CCC4)n[nH]c2=S)cc1,n,n,n,n,n,n,x,x,x,x,
CN1CCC(N(C)S(=O)(=O)c2ccc(F)cc2F)CC1,n,n,n,n,n,n,x,x,x,x,
COc1cc(/C=N/N=C2/C(=O)Nc3ccccc32)ccc1O,n,n,n,n,n,n,x,x,x,x,
COc1ccc(NC(=O)CSc2nnc(-c3ccco3)c(-c3ccco3)n2)cc1OC,n,n,n,n,n,n,x,x,x,x,
CCOc1ccc(C2Nc3cccc4cccc(c34)N2)cc1OC,n,n,n,n,n,n,x,x,x,x,
CCNC(=O)Cn1cnc2c1c(=O)n(C)c(=O)n2C,n,n,n,n,n,n,x,x,x,x,
CCOC(=O)c1ccc(CC(=O)c2ccc(O)c(O)c2O)o1,43,n,31,n,74,53,82,n,n,58,PRMT1 confirm=n;mABHD4 conf=n
CCN(CC(=O)NCCc1ccc(Cl)cc1)Cc1nc2ccccc2c(=O)[nH]1,n,n,n,n,n,n,x,x,x,x,
CC(=O)c1sc(C(C)(C)C)cc1NC(=O)c1ccccc1C(=O)O,n,n,n,x,n,x,x,x,x,x,
Cc1nn(-c2ccccc2)c(C)c1/C=N/NC(=O)c1cccs1,n,n,n,n,n,n,x,x,x,x,
O=C(C1=C(O)C(=O)N(c2nc3ccc(Cl)cc3s2)C1c1ccco1)c1ccco1 (stereo unspecified),36,68,n,n,20,39,n,n,n,21,rCAG bind conf=72;DNA CAG counter=33;dCAG dye DR=3.5;dCAG TOPRO ctr=2.9;rCAG binder-2=1.3;PRMT1 confirm=n
C=CCN=c1scc(-c2ccco2)n1/N=C/c1ccc(O)c(O)c1O,29,44,49,n,43,72,86,n,n,30,rCAG bind conf=59;DNA CAG counter=29;PRMT1 confirm=31;mABHD4 conf=60
O=C(NCc1cccc(F)c1F)C1CCC(=O)N(C2CC2)C1 (stereo unspecified),n,n,n,n,n,n,x,x,x,x,
COc1ccc(N(CC(=O)Nc2cc(C)ccc2OC)S(=O)(=O)c2c(C)noc2C)cc1,n,n,n,n,n,n,x,x,x,x,
Cc1cc(=O)c2c(o1)C(=O)c1occc1C2=O,36,n,58,n,51,46,n,35,n,56,PRMT1 confirm=26;mABHD4 conf=61
Oc1ccc(/C=N/N2CCCCC2)c(O)c1O,23,n,31,n,28,38,n,n,n,25,mABHD4 conf=n
O=C(CCCN1C(=O)/C(=C\c2cccs2)SC1=S)Nc1cccc(C(=O)O)c1,n,n,n,n,n,n,x,x,x,x,
O=c1[nH]c(CSc2nnc(-c3ccncc3)n2Cc2ccco2)nc2ccccc12,n,n,n,n,n,n,x,x,x,x,
COc1ccc(N2CC(NS(=O)(=O)c3ccc4ccccc4c3)CC2=O)cc1OC (stereo unspecified),n,n,n,n,n,n,x,x,x,x,
C[C@@H]1CN([C@@H](C)CO)C(=O)c2cc(Br)cnc2O[C@H]1CN(C)C(=O)Cc1ccccn1,n,n,n,n,n,n,x,x,x,x,
O=c1oc2ccccc2c(O)c1Cc1cc(Cl)c2cccnc2c1O,n,n,32.8,n,n,51.9,53.7,x,x,x,mABHD4 conf=n
Cc1cc(O)c(Oc2cc(C)cc(O)c2O)c(O)c1,38,n,n,n,35,64,81,n,n,33,
Nc1cc2cccnc2cc1Cl,n,41,53,n,18,46,n,n,n,27,rCAG bind conf=n;DNA CAG counter=n;mABHD4 conf=36
CCOc1ccc(Nc2ccc(N)c(S(=O)(=O)O)c2)cc1,35.8,55.4,107.1,n,38.3,93.2,53.1,13.7,n,18.7,rCAG bind conf=51.7;DNA CAG counter=18.2;PRMT1 confirm=n;mABHD4 conf=54.6
Cc1nn(-c2ccc(F)cc2)c2nc(N)c(C#N)c(-c3ccc(O)c(O)c3)c12,n,n,n,n,n,59,62,x,x,x,
SMILES,PRMT1 inh,rCAG binder-1,mABHD4 FP,DAGLB inh,LEDGF integ inh,HTRA1 inh,HTRA1 conf,IN multimer act,TRFRET interf,IN-LEDGF confirm,others
CC1(C)OC(C)(C)/C(=C/Nc2ccc(O)cc2)C1=O,n,n,62,n,21,63,n,45,n,31,mABHD4 conf=n
CCCCc1nc(SCC(=O)Nc2nnc(CCCC)s2)n[nH]1,n,n,n,n,n,n,x,x,x,x,
Cc1cc(C)n(-c2ccc(C(=O)OCC(=O)Nc3ccc(S(=O)(=O)N4CCCCC4)cc3)cc2)n1,x,x,x,n,x,n,x,x,x,x,
Cc1cc2nc3c(=O)[nH]c(=S)[nH]c3nc2cc1NC(=O)C(F)(F)F,165,n,65,n,74,46,n,12,n,n,mABHD4 conf=n
COc1ccccc1N1CCN(c2nc(N)c(C#N)c(CC#N)c2C#N)CC1,n,n,n,n,n,n,x,x,x,x,
Cc1nc2cc(-c3ccsc3-n3c(C)ccc3C)[nH]n2c(=O)c1Cl,25.3,50.6,n,n,48.3,37.7,n,n,n,32.5,rCAG bind conf=60.5;DNA CAG counter=26.4;PRMT1 confirm=n
Cc1ccc(/C=[N+](\[O-])c2ccc(N(C)C)cc2)c2nsnc12,n,n,30.4,n,14.4,38.1,n,10.4,n,n,mABHD4 conf=n
